Assay results taken from ChEMBL document CHEMBL2163188, “Discovery of piragliatin--first glucokinase activator studied in type 2 diabetic patients” (J Med Chem, 2012).

Assays:
[1] = molecular target: T1, Hexokinase-4 (Homo sapiens) (UniProt P35557); experiment: Activation of human recombinant glucokinase assessed as concentration required for 1.5 fold increase in enzymatic activity
T1 sequence (whole entry): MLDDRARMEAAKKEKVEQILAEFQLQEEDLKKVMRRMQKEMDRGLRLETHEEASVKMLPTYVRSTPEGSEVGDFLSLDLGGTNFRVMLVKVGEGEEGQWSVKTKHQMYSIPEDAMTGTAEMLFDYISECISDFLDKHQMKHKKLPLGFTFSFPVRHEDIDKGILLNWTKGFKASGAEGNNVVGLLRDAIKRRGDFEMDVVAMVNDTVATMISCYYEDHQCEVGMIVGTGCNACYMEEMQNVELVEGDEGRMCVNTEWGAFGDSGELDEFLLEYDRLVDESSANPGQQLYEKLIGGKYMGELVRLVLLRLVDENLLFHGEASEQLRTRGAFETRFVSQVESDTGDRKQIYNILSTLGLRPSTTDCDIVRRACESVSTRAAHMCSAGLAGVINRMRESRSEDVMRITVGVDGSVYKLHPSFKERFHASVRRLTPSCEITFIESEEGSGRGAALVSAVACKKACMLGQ
In short: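 Human recombinant GK; activator at fixed concentrations from ∼0.010 to 30 μM, each in duplicate, with glucose held at 5 mM. SC1.5 is the activator concentration giving a 1.5-fold rise in enzymatic activity over untreated GK. Assay CV was about 15%.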

[2] = tested on: Liver microsomes; experiment: Drug degradation in human liver microsomes assessed as formation of metabolite 2 level at 20 uM after 30 mins by LCMS/MS analysis; type: ADME, Microsome; conditions: 0.5 h
In short: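 Pooled human liver microsomes at 1 or 2 mg/mL protein in 0.1 M potassium phosphate pH 7.4 with 3 mM MgCl2, 1 mM EDTA and 1 mM NADPH. Substrate was 20 μM C-14 labelled compound, with 1% methanol final. Incubation ran 30 min after a 5 min preincubation and was stopped with ice-cold methanol or 50% aqueous TFA.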

Structure (SMILES): CS(=O)(=O)c1ccc(C(CC2CCCC2)C(=O)Nc2nc(CCO)cs2)cc1 (racemic)
- Activity [1]: 0.667 µM
- Drug metabolism [2]: 167.3 ng/mL
